Reference: ChEMBL document CHEMBL4811275, “Iodinated 1,2-diacylhydrazines, benzohydrazide-hydrazones and their analogues as dual antimicrobial and cytotoxic agents” (Bioorg Med Chem, 2021)
pIC50: −log10 of the molar value. Values after ≈ are worked out from the molar mass of the structure shown.

Key:
Staphylococcus aureus [1] = assay: Antibacterial activity against Staphylococcus aureus ATCC 29213 assessed as reduction in bacterial growth incubated for 24 hrs by broth microdilution method; format: functional
Summary of the method: (§1)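 Cation-adjusted Mueller-Hinton broth microdilution per EUCAST, modified; compounds from DMSO stocks, final DMSO ≤1% v/v; scale starting from 0.49 µM. Static incubation at 35 ± 2 °C, dark, humidified, read at 24 and 48 h. MIC = lowest concentration with no visible growth by eye; duplicates, parallel readings within one dilution step; growth and medium/DMSO controls included.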

Staphylococcus aureus [2] = assay: Antibacterial activity against Staphylococcus aureus ATCC 29213 assessed as reduction in bacterial growth incubated for 48 hrs by broth microdilution method; format: functional; summary of the method: as §1
Staphylococcus aureus [3] = assay: Antibacterial activity against methicillin-resistant Staphylococcus aureus ATCC 43300 assessed as reduction in bacterial growth incubated for 24 hrs by broth microdilution method; format: functional
Summary of the method: (§2)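 EUCAST-based broth microdilution in cation-adjusted Mueller-Hinton broth. DMSO stocks, final DMSO ≤1% v/v, concentration scale starting from 0.49 µM. Static incubation at 35 ± 2 °C, dark and humidified. Run in duplicate, accepted only if parallel MICs differ by at most one dilution step. MIC is the lowest concentration with no visible growth by naked eye.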

Staphylococcus aureus [4] = assay: Antibacterial activity against methicillin-resistant Staphylococcus aureus ATCC 43300 assessed as reduction in bacterial growth incubated for 48 hrs by broth microdilution method; format: functional; summary of the method: as §2
[5] = tested on: Staphylococcus epidermidis; assay: Antibacterial activity against Staphylococcus epidermidis ATCC 12228 assessed as reduction in bacterial growth incubated for 24 hrs by broth microdilution method; format: functional; summary of the method: as §1
[6] = tested on: Staphylococcus epidermidis; assay: Antibacterial activity against Staphylococcus epidermidis ATCC 12228 assessed as reduction in bacterial growth incubated for 48 hrs by broth microdilution method; format: functional; summary of the method: as §1
Enterococcus faecalis [7] = assay: Antibacterial activity against Enterococcus faecalis ATCC 29212 assessed as reduction in bacterial growth incubated for 24 hrs by broth microdilution method; format: functional; summary of the method: as §1
Enterococcus faecalis [8] = assay: Antibacterial activity against Enterococcus faecalis ATCC 29212 assessed as reduction in bacterial growth incubated for 48 hrs by broth microdilution method; format: functional; summary of the method: as §1
Escherichia coli [9] = assay: Antibacterial activity against Escherichia coli ATCC 25922 assessed as reduction in bacterial growth incubated for 24 hrs by broth microdilution method; format: functional; summary of the method: as §1
Escherichia coli [10] = assay: Antibacterial activity against Escherichia coli ATCC 25922 assessed as reduction in bacterial growth incubated for 48 hrs by broth microdilution method; format: functional; summary of the method: as §1
HepG2 = assay: Cytotoxicity against human HepG2 cells assessed as reduction in cell viability incubated for 24 hrs by cell-titer 96 aqueous one solution cell proliferation assay; format: functional, cell-based; conditions: HepG2, 24 h

Structure (SMILES)	MIC (Staphylococcus aureus [1]) [µM]	MIC (Staphylococcus aureus [2]) [µM]	MIC (Staphylococcus aureus [3]) [µM]	MIC (Staphylococcus aureus [4]) [µM]	MIC [5] [µM]	MIC [6] [µM]	MIC (Enterococcus faecalis [7]) [µM]	MIC (Enterococcus faecalis [8]) [µM]	MIC (Escherichia coli [9]) [µM]	MIC (Escherichia coli [10]) [µM]	pIC50 (HepG2)
COc1ccc(C(=O)N/N=C/c2cc(I)cc(I)c2O)cc1	> 500	> 500	> 500	> 500	> 500	> 500	> 500	> 500	> 500	> 500	4.35
CCN1CCN(C(=O)N[C@@H](C(=O)N[C@@H]2C(=O)N3[C@@H]2SC(C)(C)[C@@H]3C(=O)O)c2ccccc2)C(=O)C1=O [PIPERACILLIN SODIUM]	1.85	–	14.8	–	> 59.3	–	7.41	–	3.71	–	–
CC(C)(C)c1ccc(C(=O)NNC(=O)c2cc(I)cc(I)c2O)cc1	> 500	> 500	> 500	> 500	> 500	> 500	> 500	> 500	> 500	> 500	4.06
CC(C)(C)c1ccc(C(=O)N/N=C/c2cc(I)cc(I)c2O)cc1	> 500	> 500	> 500	> 500	> 500	> 500	> 500	> 500	> 500	> 500	4.38
O=C(NNC(=O)c1cc(I)cc(I)c1O)c1ccc(Br)cc1	–	–	–	–	–	–	–	–	–	–	4.20
O=C(N/N=C/c1cc(I)cc(I)c1O)c1ccccc1	62.5 (≈ 30.8 µg/mL)	125 (≈ 61.5 µg/mL)	62.5 (≈ 30.8 µg/mL)	125 (≈ 61.5 µg/mL)	62.5 (≈ 30.8 µg/mL)	125 (≈ 61.5 µg/mL)	250 (≈ 123 µg/mL)	500 (≈ 246 µg/mL)	> 500	> 500	< 4.30
O=C(NNCc1cc(I)cc(I)c1O)c1ccc(Cl)cc1	31.2 (≈ 16.5 µg/mL)	62.5 (≈ 33 µg/mL)	31.2 (≈ 16.5 µg/mL)	62.5 (≈ 33 µg/mL)	15.6 (≈ 8.26 µg/mL)	15.6 (≈ 8.26 µg/mL)	15.6 (≈ 8.26 µg/mL)	15.6 (≈ 8.26 µg/mL)	> 500	> 500	4.28
O=C(NNC(=O)c1cc(I)cc(I)c1O)c1ccc(F)cc1	500 (≈ 263 µg/mL)	500 (≈ 263 µg/mL)	500 (≈ 263 µg/mL)	500 (≈ 263 µg/mL)	500 (≈ 263 µg/mL)	500 (≈ 263 µg/mL)	500 (≈ 263 µg/mL)	500 (≈ 263 µg/mL)	> 500	> 500	4.06
O=C(NNC(=O)c1cc(I)cc(I)c1O)c1ccccc1	–	–	–	–	–	–	–	–	–	–	4.01
O=C(N/N=C/c1cc(I)c(O)c(I)c1)c1ccc(I)cc1	> 250	> 250	> 250	> 250	> 250	> 250	> 250	> 250	> 250	> 250	< 4.30
Cc1ccc(C(=O)NNC(=O)c2cc(I)cc(I)c2O)cc1	125 (≈ 65.3 µg/mL)	> 125	> 125	> 125	125 (≈ 65.3 µg/mL)	> 125	> 125	> 125	> 125	> 125	4.06
O=C(N/N=C/c1cc(I)c(O)c(I)c1)c1ccc([N+](=O)[O-])cc1	250 (≈ 134 µg/mL)	250 (≈ 134 µg/mL)	500 (≈ 269 µg/mL)	> 500	> 500	> 500	> 500	> 500	> 500	> 500	4.04
O=C(N/N=C/c1cc(I)c(O)c(I)c1)c1ccc(O)cc1	500 (≈ 254 µg/mL)	500 (≈ 254 µg/mL)	> 500	> 500	> 500	> 500	> 500	> 500	> 500	> 500	3.96
O=C(N/N=C/c1cc(I)cc(I)c1O)c1ccc(Cl)cc1	31.2 (≈ 16.5 µg/mL)	31.2 (≈ 16.5 µg/mL)	31.2 (≈ 16.5 µg/mL)	62.5 (≈ 32.9 µg/mL)	31.2 (≈ 16.5 µg/mL)	62.5 (≈ 32.9 µg/mL)	62.5 (≈ 32.9 µg/mL)	62.5 (≈ 32.9 µg/mL)	> 500	> 500	4.83
Cc1ccc(C(=O)N/N=C/c2cc(I)cc(I)c2O)cc1	> 500	> 500	> 500	> 500	> 500	> 500	> 500	> 500	> 500	> 500	< 4.60
